Experiment [1] is filed under the species Rattus norvegicus. Put plainly: Equi-effective molar ratio expressed as the ratio of tested compound concentration to that of dequalinium that cause 50% inhibition of the AHP in rat sympathetic neurons. It counts as functional, Sympathetic neuron.
Experiment [2] is filed under the species Rattus norvegicus. Put plainly: Inhibition of after-hyperpolarization (AHP) in cultured rat sympathetic neurons. The settings on record: Sympathetic neuron. The experiment is classed as functional. The procedure, abridged:
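Compounds from 2 mM MeOH stocks, each tested at two to four concentrations on at least three cells. AHP inhibition was obtained by digitally subtracting blocker records from controls, with the peak difference given as % of control AHP at the same time point.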

We go through 16 compounds from ChEMBL document CHEMBL1129450, “Synthesis, molecular modeling, and K+ channel-blocking activity of dequalinium analogues having semirigid linkers” (J Med Chem, 1996).

Consider `Nc1cc[n+](Cc2ccc(Cc3ccc(C[n+]4ccc(N)c5ccccc54)cc3)cc2)c2ccccc12`, for which, in experiment [1], the Ratio stood at 0.39. For the same compound, half-maximal inhibition in experiment [2] (IC50) was put at 450 nM.

`Nc1cc[n+](Cc2ccc3ccc4ccc(C[n+]5ccc(N)c6ccccc65)cc4c3c2)c2ccccc12`: the Ratio in experiment [1] stood at 0.33. It took 200 nM to reach half-maximal inhibition in experiment [2] (IC50).

In the case of `Nc1cc[n+](Cc2ccc(C#Cc3ccc(C[n+]4ccc(N)c5ccccc54)cc3)cc2)c2ccccc12`, in experiment [1], the Ratio turned out to be 1.41. In addition, it took 1000 nM to reach half-maximal inhibition in experiment [2] (IC50).

On to `Nc1cc[n+](Cc2ccc3c(c2)Cc2cc(C[n+]4ccc(N)c5ccccc54)ccc2-3)c2ccccc12`, for which the Ratio in experiment [1] was found to be 0.33. In experiment [2], the midpoint of inhibition, the IC50, lay at 310 nM.

Turning to `Nc1cc[n+](Cc2ccc(CCCCc3ccc(C[n+]4ccc(N)c5ccccc54)cc3)cc2)c2ccccc12`, the Ratio in experiment [1] stood at 0.44. This compound also yielded an IC50 in experiment [2] of 370 nM.

Turning to `Nc1cc[n+](Cc2ccc(C[n+]3ccc(N)c4ccccc43)cc2)c2ccccc12`, in experiment [1], the Ratio worked out at 3.7. This compound had an IC50 in experiment [2] of 2800 nM.

With `Nc1cc[n+](Cc2ccc(-c3ccc(-c4ccc(C[n+]5ccc(N)c6ccccc65)cc4)cc3)cc2)c2ccccc12`, in experiment [1], the Ratio worked out at 2.3. Inhibition in experiment [2] was half-maximal at 1900 nM (IC50).

In the case of `Cc1cc(N)c2ccccc2[n+]1CCCCCCCCCC[n+]1c(C)cc(N)c2ccccc21.[Cl-].[Cl-]` [DEQUALINIUM CHLORIDE], the Ratio in experiment [1] is given as 1. The IC50 in experiment [2] was determined as 650 nM.

Regarding `Nc1cc[n+](Cc2ccc3cc(C[n+]4ccc(N)c5ccccc54)ccc3c2)c2ccccc12`, the Ratio in experiment [1] stood at 0.83. Moreover, the IC50 in experiment [2] worked out at 490 nM.

On to `Nc1cc[n+](Cc2cccc(-c3cccc(C[n+]4ccc(N)c5ccccc54)c3)c2)c2ccccc12`, for which the Ratio in experiment [1] amounted to 0.55. The IC50 in experiment [2] amounted to 290 nM.

`Nc1cc[n+](Cc2ccc(-c3ccc(C[n+]4ccc(N)c5ccccc54)cc3)cc2)c2ccccc12`: in experiment [1], the Ratio was determined as 0.4. Further, the half-maximal inhibitory concentration (IC50) in experiment [2] is 380 nM.

On to `Nc1cc[n+](Cc2ccc(CCCc3ccc(C[n+]4ccc(N)c5ccccc54)cc3)cc2)c2ccccc12`, for which, in experiment [1], the Ratio came to 0.31. The compound also returned an IC50 in experiment [2] of 200 nM.

With `Nc1cc[n+](Cc2ccc(-c3cccc(-c4ccc(C[n+]5ccc(N)c6ccccc65)cc4)n3)cc2)c2ccccc12`, the Ratio in experiment [1] was 0.59. In experiment [2], this compound had an IC50 of 360 nM.

With `Nc1cc[n+](Cc2ccc(CCc3ccc(C[n+]4ccc(N)c5ccccc54)cc3)cc2)c2ccccc12`, in experiment [1], the Ratio came out at 0.71. This compound also came in with an IC50 in experiment [2] of 410 nM.

As to `Nc1cc[n+](Cc2ccc(/C=C/c3ccc(C[n+]4ccc(N)c5ccccc54)cc3)cc2)c2ccccc12`, the Ratio in experiment [1] came out at 1.46. This compound also yielded a 50% inhibitory concentration (IC50) in experiment [2] of 940 nM.

With `Nc1cc[n+](Cc2ccc(/C=C\c3ccc(C[n+]4ccc(N)c5ccccc54)cc3)cc2)c2ccccc12`, in experiment [1], the Ratio was determined as 0.24. Further, the IC50 in experiment [2] came out at 190 nM.
